Experimental data: BindingDB's records for doi:10.1021/np970237h (University of Antwerp, 1998)

Biological target: Xanthine dehydrogenase/oxidase (Homo sapiens, UniProt P47989)
Experiment: Inhibition of xanthine oxidase assessed as decrease in uric acid production by spectrophotometry
Procedure, shortened: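 Flavonoid at various concentrations with 50 µM xanthine, 0.2 mM hydroxylamine and 0.1 mM EDTA. Stopped with HCl, then uric acid read as absorbance at 290 nm against an enzyme-free blank. IC50 by linear regression.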

Chain of Xanthine dehydrogenase/oxidase (P47989 whole entry): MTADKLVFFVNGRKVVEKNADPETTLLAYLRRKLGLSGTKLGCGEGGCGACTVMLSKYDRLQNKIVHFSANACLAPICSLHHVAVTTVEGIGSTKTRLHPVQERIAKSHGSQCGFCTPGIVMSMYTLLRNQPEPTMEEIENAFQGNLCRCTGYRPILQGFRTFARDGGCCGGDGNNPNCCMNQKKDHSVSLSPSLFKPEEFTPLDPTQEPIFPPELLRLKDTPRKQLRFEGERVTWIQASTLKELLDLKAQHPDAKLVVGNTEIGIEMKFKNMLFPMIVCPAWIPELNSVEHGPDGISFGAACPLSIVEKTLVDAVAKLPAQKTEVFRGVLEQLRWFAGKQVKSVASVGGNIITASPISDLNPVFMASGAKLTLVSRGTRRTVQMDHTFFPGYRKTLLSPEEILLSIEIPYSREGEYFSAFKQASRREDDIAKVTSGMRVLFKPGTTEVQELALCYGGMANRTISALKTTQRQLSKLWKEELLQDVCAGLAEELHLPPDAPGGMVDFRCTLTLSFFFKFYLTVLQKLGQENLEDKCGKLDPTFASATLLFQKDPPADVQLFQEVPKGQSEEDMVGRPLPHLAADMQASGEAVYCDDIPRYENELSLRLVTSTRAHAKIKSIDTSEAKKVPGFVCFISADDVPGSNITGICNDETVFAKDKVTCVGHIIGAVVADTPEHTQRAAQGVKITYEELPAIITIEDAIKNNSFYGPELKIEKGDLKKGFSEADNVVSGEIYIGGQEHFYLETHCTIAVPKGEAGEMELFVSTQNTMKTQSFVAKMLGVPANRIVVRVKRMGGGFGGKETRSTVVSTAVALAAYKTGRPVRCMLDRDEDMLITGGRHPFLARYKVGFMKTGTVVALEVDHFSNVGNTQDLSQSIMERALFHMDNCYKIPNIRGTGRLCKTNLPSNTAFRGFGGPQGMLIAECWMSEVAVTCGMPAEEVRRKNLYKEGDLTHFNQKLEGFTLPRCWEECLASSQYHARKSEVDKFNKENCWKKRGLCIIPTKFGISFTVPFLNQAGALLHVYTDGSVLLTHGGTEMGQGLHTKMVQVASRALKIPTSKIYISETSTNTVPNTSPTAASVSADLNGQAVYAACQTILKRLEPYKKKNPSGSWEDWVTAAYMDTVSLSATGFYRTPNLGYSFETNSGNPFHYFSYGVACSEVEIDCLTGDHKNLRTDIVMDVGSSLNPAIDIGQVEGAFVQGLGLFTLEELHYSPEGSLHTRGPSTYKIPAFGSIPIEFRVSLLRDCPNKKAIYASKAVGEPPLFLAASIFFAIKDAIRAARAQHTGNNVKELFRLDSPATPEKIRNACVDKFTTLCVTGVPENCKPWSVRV

IC50 | Structure (SMILES)
> 100 µM | O=C(C=Cc1ccc(O)cc1)OC[C@H]1O[C@@H](Oc2c(-c3ccc(O)cc3)oc3cc(O)cc(=O)c-3c2O)[C@H](O)[C@@H](O)[C@@H]1O [kaempferol-3-beta-D-(6-O-trans-p-coumaroyl)glucopyranoside]
> 100 µM | C[C@@H]1O[C@@H](Oc2c(-c3ccc(O)c(O)c3)oc3cc(O)cc(=O)c-3c2O)[C@H](O)[C@H](O)[C@H]1O
